Reference: ChEMBL document CHEMBL4340521, “Subtle modifications to a thieno[2,3-d]pyrimidine scaffold yield negative allosteric modulators and agonists of the dopamine D2 receptor” (Eur J Med Chem, 2019)
The source made the active and inactive calls. The calls are words filed in the database; no cut-off is given here.

Legend:
D(2) dopamine receptor [1] = target: T1, D(2) dopamine receptor (Homo sapiens, UniProt P14416); assay: (§1) Negative allosteric modulation of recombinant human D2L receptor expressed in Flp-In CHO cells assessed as inhibition of dopamine-induced reduction in forskolin stimulated cAMP accumulation by measuring modulation of dopamine efficacy preincubated for 30 mins followed by forskolin stimulation and measured after 30 mins by BRET assay; assay type: functional, cell-based
T1 sequence (P14416 whole entry): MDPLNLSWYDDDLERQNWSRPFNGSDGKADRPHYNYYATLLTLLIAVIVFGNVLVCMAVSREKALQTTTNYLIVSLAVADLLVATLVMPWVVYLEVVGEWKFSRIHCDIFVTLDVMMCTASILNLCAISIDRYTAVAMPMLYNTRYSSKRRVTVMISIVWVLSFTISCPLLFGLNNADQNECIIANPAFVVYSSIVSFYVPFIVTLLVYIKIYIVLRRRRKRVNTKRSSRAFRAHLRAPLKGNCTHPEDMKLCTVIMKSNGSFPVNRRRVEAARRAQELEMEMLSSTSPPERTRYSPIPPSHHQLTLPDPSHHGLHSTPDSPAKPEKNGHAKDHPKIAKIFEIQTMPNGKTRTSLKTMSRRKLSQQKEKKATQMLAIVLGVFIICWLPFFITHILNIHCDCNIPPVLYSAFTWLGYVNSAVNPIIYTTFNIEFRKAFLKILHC

D(2) dopamine receptor [2] = target: T1, D(2) dopamine receptor; assay: as §1, with “measuring intrinsic efficacy” for “measuring modulation”, “of the modulator” for “of dopamine efficacy”; assay type: functional, cell-based
CHO [3] = assay: Modulation of dopamine-induced forskolin stimulated cAMP accumilation in hamster FlpIn CHO cells assessed as BRET signal at 100 uM preincubated for 30 mins followed by forskolin stimulation and measured after 30 mins by BRET assay relative to control; assay type: cell-based, Cricetinae; conditions: Cricetulus griseus, 0.5 h, read-out: Activity
In short: (§2)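 Wild-type FlpIn CHO cells lacking D2R, transfected with CAMYEL cAMP BRET biosensor. Compounds at 1-100 μM plus dopamine 10 μM added 30 min before stimulation, with or without 10 μM forskolin (final). Coelenterazine-h 5 μM final. BRET ratio 535/475 nm read 30 min after stimulation.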

D(2) dopamine receptor [4] = target: T1, D(2) dopamine receptor; assay: as §1, with “equilibrium dissociation constant” for “modulation of dopamine efficacy”; assay type: functional, cell-based
D(2) dopamine receptor [5] = target: T1, D(2) dopamine receptor; assay: Competitive antagonist activity at recombinant human D2L receptor expressed in Flp-In CHO cells assessed as inhibition of dopamine-induced reduction in forskolin stimulated cAMP accumulation preincubated for 30 mins followed by forskolin stimulation and measured after 30 mins by BRET assay; assay type: functional, cell-based; conditions: read-out: pA2 (converted)
D(2) dopamine receptor [6] = target: T1, D(2) dopamine receptor; assay: as §1, with “equilibrium dissociation constant up to 100 uM” for “modulation of dopamine efficacy”; assay type: functional, cell-based
D(2) dopamine receptor [7] = target: T1, D(2) dopamine receptor; assay: as §1, with “net cooperativity factor” for “modulation of dopamine efficacy”; assay type: functional, cell-based
CHO [8] = assay: Modulation of dopamine-induced forskolin stimulated cAMP accumilation in hamster FlpIn CHO cells assessed as BRET signal preincubated for 30 mins followed by forskolin stimulation and measured after 30 mins by BRET assay relative to control; assay type: cell-based; conditions: cricetinae, 0.5 h; in short: as §2

Row | Structure (SMILES) | log(activity) (D(2) dopamine receptor [1]) | log(activity) (D(2) dopamine receptor [2]) | activity at 100 µM (CHO [3]) [%] | Kb (D(2) dopamine receptor [4]) [µM] | pKb (D(2) dopamine receptor [4]) | Kb (D(2) dopamine receptor [5]) [µM] | Efficacy (D(2) dopamine receptor [1]) | Activity (D(2) dopamine receptor [6]) | Activity index (D(2) dopamine receptor [7]) | log(activity) (D(2) dopamine receptor [7]) | Intrinsic activity (D(2) dopamine receptor [2]) | Activity (CHO [8])
1 | CCN(CC)c1ncnc2sc3c(c12)CCCCCC3 | -3 | 0 | 28 | 14.5 | 4.84 | – | – | – | – | – | – | –
2 | c1nc(N2CCNCC2)c2c3c(sc2n1)CCCC3 | 0 | -3 | – | 20 | 4.7 | 21.4 | – | – | – | – | – | –
3 | c1nc(NC2CC2)c2c3c(sc2n1)CCCC3 | -1.48 | 0 | – | 0.88 | 6.05 | – | 0.03 | – | – | – | – | –
4 | Cc1sc2ncnc(NC3CCC3)c2c1C | -0.9 | – | – | 2.88 | 5.54 | – | 0.13 | – | – | – | – | –
5 | c1nc(NC2CCC2)c2cc(C3CCCCC3)sc2n1 | – | – | – | – | – | – | – | inactive | – | – | – | –
6 | c1nc(NC2CC2)c2c3c(sc2n1)CCCCC3 | -1.3 | 0 | – | 2.96 | 5.53 | – | 0.05 | – | – | – | – | –
7 | c1nc(NC2CCC2)c2c3c(sc2n1)CCCCC3 | -1.22 | 0 | – | 0.91 | 6.04 | – | 0.06 | – | – | – | – | –
8 | c1nc(NC2CC2)c2ccsc2n1 | 0 | -3 | – | 21.4 | 4.67 | – | – | – | 0.22 | -0.65 | – | –
9 | c1nc(NCC2CC2)c2c3c(sc2n1)CCCC3 | -0.54 | -0.06 | – | 1.19 | 5.92 | – | 0.29 | – | – | – | 0.86 | –
10 | c1nc(NC2CCCCC2)c2c3c(sc2n1)CCCC3 | – | – | – | – | – | – | – | inactive | – | – | – | –
11 | c1ccc(Nc2ncnc3sc4c(c23)CCCC4)cc1 | – | – | – | – | – | – | – | inactive | – | – | – | –
12 | CCN(CC)c1ncnc2sc3c(c12)CCC3 | -0.85 | 0 | – | 0.74 | 6.13 | – | 0.14 | – | – | – | – | –
13 | c1ccc(-c2csc3ncnc(NC4CCC4)c23)cc1 | 0 | -3 | – | – | 3.89 | – | – | – | 0.39 | -0.41 | – | –
14 | c1nc(NC2CC2)c2c3c(sc2n1)CCC3 | -0.55 | -0.13 | – | 6.01 | 5.22 | – | 0.28 | – | – | – | 0.75 | –
15 | Cc1sc2ncnc(NC3CC3)c2c1C | – | – | – | – | – | – | – | inactive | – | – | – | –
16 | c1nc(N2CCOCC2)c2c3c(sc2n1)CCCC3 | 0 | 0 | – | – | 3.9 | – | – | – | 1.66 | -0.22 | – | –
17 | c1nc(NC2CC2)c2c(C3CCCCC3)csc2n1 | -1.04 | 0 | – | 11.6 | 4.93 | – | 0.09 | – | – | – | – | –
18 | c1nc(NC2CCC2)c2c3c(sc2n1)CCCCCC3 | -0.58 | 0 | – | 3.98 | 5.4 | – | 0.26 | – | – | – | – | –
19 | c1nc(N2CCCC2)c2c3c(sc2n1)CCCC3 | -0.76 | 0 | – | 4.23 | 5.37 | – | 0.17 | – | – | – | – | –

Row | Structure (SMILES) | log(activity) (D(2) dopamine receptor [1]) | log(activity) (D(2) dopamine receptor [2]) | activity at 100 µM (CHO [3]) [%] | Kb (D(2) dopamine receptor [4]) [µM] | pKb (D(2) dopamine receptor [4]) | Kb (D(2) dopamine receptor [5]) [µM] | Efficacy (D(2) dopamine receptor [1]) | Activity (D(2) dopamine receptor [6]) | Activity index (D(2) dopamine receptor [7]) | log(activity) (D(2) dopamine receptor [7]) | Intrinsic activity (D(2) dopamine receptor [2]) | Activity (CHO [8])
20 | c1ccc(-c2csc3ncnc(NC4CC4)c23)cc1 | 0 | -3 | – | 1.93 | 5.72 | – | – | – | 0.32 | -0.47 | – | –
21 | CCN(CC)c1ncnc2scc(C3CCCCC3)c12 | – | – | – | – | – | – | – | inactive | – | – | – | –
22 | c1nc(N2CCCCC2)c2c3c(sc2n1)CCCC3 | 0 | 0 | 26 | 59.3 | 4.23 | – | – | – | – | – | – | Dose-dependent effect
23 | c1ccc(-c2cc3c(NC4CC4)ncnc3s2)cc1 | -0.37 | -0.22 | – | 6.35 | 5.92 | – | 0.43 | – | – | – | 0.6 | –
24 | c1nc(NC2CC2)c2cc(C3CCCCC3)sc2n1 | – | – | – | – | – | – | – | inactive | – | – | – | –
25 | CCN(CC)c1ncnc2sc3c(c12)CCCC3 | -3 | 0 | – | – | 5.72 | – | – | – | – | -3 | – | –
26 | CCN(CC)c1ncnc2scc(-c3ccccc3)c12 | 0 | -3 | – | 60 | 4.22 | – | – | – | 0.27 | -0.57 | – | –
27 | c1nc(NC2CCC2)c2c3c(sc2n1)CCCC3 | -0.65 | -0.72 | – | 0.57 | 6.25 | – | 0.22 | – | – | – | 0.19 | –
28 | CCN(CC)c1ncnc2sc(-c3ccccc3)cc12 | -3 | 0 | – | 0.9 | 6.04 | – | – | – | – | – | – | –
29 | c1ccc(-c2cc3c(NC4CCC4)ncnc3s2)cc1 | 0 | 0 | – | 4.5 | 5.35 | – | – | – | 0.28 | -0.55 | – | –
30 | CCN(CC)c1ncnc2sc3c(c12)CCCCC3 | – | – | – | – | – | – | – | inactive | – | – | – | –
31 | CCN(CC)c1ncnc2sccc12 | -0.89 | 0 | – | – | 5.31 | – | 0.13 | – | – | – | – | –
32 | c1nc(NC2CC2)c2c3c(sc2n1)CCCCCC3 | -1 | 0 | – | 0.53 | 6.27 | – | 0.1 | – | – | – | – | –
33 | c1nc(NC2CCC2)c2c3c(sc2n1)CCC3 | 0 | 0 | – | – | 3.99 | – | – | – | 0.57 | -0.25 | – | –
34 | CCN(CC)c1ncnc2sc(C3CCCCC3)cc12 | – | – | – | – | – | – | – | inactive | – | – | – | –
35 | CCN(CC)c1ncnc2sc(C)c(C)c12 | 0 | 0 | – | 19.5 | 4.71 | – | – | – | 0.24 | -0.61 | – | –
36 | c1nc(NC2CCC2)c2c(C3CCCCC3)csc2n1 | -1.55 | 0 | – | 2.92 | 5.53 | – | 0.03 | – | – | – | – | –
37 | c1nc(NC2CCC2)c2ccsc2n1 | 0 | 0 | – | 7.38 | 5.13 | – | – | – | 0.48 | -0.32 | – | –
38 | CC(C)(C)Nc1ncnc2sc3c(c12)CCCC3 | 0 | 0 | – | 92.5 | 4.03 | – | – | – | 0.91 | -0.04 | – | –
